# From PMC9532784 (Food Chemistry: X, 2022)
# Test system: PDE4
# Assay: In vitro PDE4-inhibitory assay
# Type: biochemical
# Settings: ratio of IC50 values
# Outline: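 Fluorescence-polarization kit. Test compound diluted in assay buffer containing 10 % DMSO (dilution solvent, not final), then added to reactions with PDE4 and 200 nM FAM-cAMP for 1 h at room temperature. Binding agent (1:99 in diluent) added for 30 min at RT with slow shaking; FP read at ex 485/em 528 nm. Triplicate per concentration; % activity = (FP−FPb)/(FPt−FPb)×100. IC50 from dose-response fit; ratios taken between IC50s.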
structure (smiles),measurement,setting,value
C[C@@H]1O[C@@H](O[C@H]2C(=O)c3c(O)cc(O)cc3O[C@@H]2c2ccc(O)c(O)c2)[C@H](O)[C@H](O)[C@H]1O [Astilbin],fold higher PDE4 inhibitory effect than isoastilbin,versus isoastilbin,8.9 fold
same,fold higher PDE4 inhibitory effect than neoastilbin,versus neoastilbin,2.9 fold
